Each structure is given as a SMILES string.

The nature of series [1]: Inhibition of Plasmodium falciparum DHODH (159- 569 aa) expressed in Escherichia coli BL21(DE3) cells assessed as 2,6-dichloroindophenol reduction by colorimetric method. Put shortly: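 Second-stage PfDHODH IC50 determination from concentration–response curves, run only on compounds giving ≥80% inhibition at 50 µM in the single-point screen. PfDHODH final concentration was 50 nM. IC50 was not assigned where substrate consumption could not be measured at some concentrations on the curve.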

Series [2] relates to Plasmodium falciparum. The series can be described thus: Antimalarial activity against CQ-sensitive Plasmodium falciparum 3D7 infected in erythrocytes by SYBR Green dye based fluorescence assay. The format is functional, organism-based.
Series [3] relates to HepG2. Kind of series: Cytotoxicity against human HepG2 cells assessed as cell viability after 72 hrs by MTT assay. The format is cell-based. As to conditions: HepG2, 72 h. In general terms: Formazan colour is commonly taken as a measure of viable cells.
Series [4] is described as follows: Selectivity index, ratio of IC50 for cytotoxicity against human HepG2 cells to IC50 for antimalarial activity against Plasmodium falciparum 3D7. It is filed as toxicity, cell-based. As to conditions: read-out: Ratio IC50.
Series [5] concerns the target Dihydroorotate dehydrogenase (quinone), mitochondrial (Homo sapiens) (UniProt Q02127). Kind of series: Inhibition of human DHODH assessed as 2,6-dichloroindophenol reduction at 50 uM by colorimetric method. The procedure, abridged:
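First-stage HsDHODH screen at a single compound concentration of 50 µM, reported as % inhibition. It was run in parallel with the PfDHODH screen.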

For series [6], the system named is Plasmodium falciparum. Kind of series: Inhibition of Plasmodium falciparum DHODH (159- 569 aa) expressed in Escherichia coli BL21(DE3) cells assessed as 2,6-dichloroindophenol reduction at 50 uM by colorimetric method. The procedure, abridged:
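First-stage PfDHODH screen at a single compound concentration of 50 µM, reported as % inhibition. Compounds giving ≥80% inhibition went on to IC50 determination. The PfDHODH final concentration in the inhibition assay was 50 nM.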

Sequence of Dihydroorotate dehydrogenase (quinone), mitochondrial (Homo sapiens) (Q02127 whole entry): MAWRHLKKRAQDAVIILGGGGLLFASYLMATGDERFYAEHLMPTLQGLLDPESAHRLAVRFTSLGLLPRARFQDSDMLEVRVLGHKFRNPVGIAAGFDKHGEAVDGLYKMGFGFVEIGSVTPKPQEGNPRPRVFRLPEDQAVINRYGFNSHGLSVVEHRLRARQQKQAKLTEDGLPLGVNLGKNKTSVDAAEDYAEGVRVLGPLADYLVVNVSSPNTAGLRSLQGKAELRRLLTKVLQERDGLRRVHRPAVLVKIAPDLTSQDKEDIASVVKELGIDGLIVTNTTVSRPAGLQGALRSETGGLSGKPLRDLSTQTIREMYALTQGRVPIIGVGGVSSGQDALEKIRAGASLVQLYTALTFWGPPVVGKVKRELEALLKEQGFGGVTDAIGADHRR

Turning to `Cc1cc(Nc2ccc(S(=O)(=O)Nc3ccc(C(F)(F)F)cc3)cc2)n2ncnc2n1`, the IC50 in series [1] was greater than 50 µM; in series [2] it was 0.15 µM; in series [3], greater than 100 µM. For the same compound, the selectivity ratio in series [4] was greater than 667. The inhibition in series [5] stood at 0%.
For the compound `Cc1cc(Nc2ccc(S(=O)(=O)Nc3ccccc3)cc2)n2nc(C(F)(F)F)nc2n1`, the IC50 is greater than 50 µM in series [1], 1.3 µM in series [2] and 92 µM in series [3]. The selectivity ratio in series [4] was greater than 70. For the same compound, the inhibition is less than 80% in series [6] and 0% in series [5].
With `Cc1ccc(NS(=O)(=O)c2ccc(Nc3cc(C)nc4cc(C)nn34)cc2)cc1`, the IC50 in series [1] was greater than 50 µM; in series [2], greater than 10 µM. Also, the results for the inhibition in series [6] and in series [5] were 25% and 0%, respectively.
`Cc1cc(Nc2ccc(S(=O)(=O)Nc3ccc(F)cc3)cc2)n2nc(C(F)(F)F)nc2n1`: the IC50 in series [1] stood at 0.5 µM; in series [2], 0.086 µM; in series [3], 101 µM. Further, in series [4], the selectivity ratio was 1170. For the same compound, the inhibition in series [5] came out at 0%.
`O=S(=O)(Nc1ccc(Cl)cc1)c1ccc(Nc2ccnc3cc(Cl)ccc23)cc1`: the IC50 was 1.7 µM in series [2] and 93 µM in series [3]. The selectivity ratio in series [4] was greater than 56.
As for `O=S(=O)(Nc1ccc2ccccc2c1)c1ccc(Nc2ccnc3cc(Cl)ccc23)cc1`, the IC50 in series [2] is 0.89 µM; in series [3] it was 13 µM. The selectivity ratio in series [4] amounted to 15.1.
For `CCN(CC)CCCC(C)Nc1ccnc2cc(Cl)ccc12` (configuration not stated) [CHLOROQUINE], the half-inhibitory concentration (IC50) in series [3] is 384 µM.
Take `O=S(=O)(Nc1ccc(F)cc1)c1ccc(Nc2ccnc3cc(Cl)ccc23)cc1`: the half-maximal inhibitory concentration (IC50) in series [2] worked out at 4.6 µM; in series [3], 92 µM. Further, in series [4], the selectivity ratio was greater than 21.
`Cc1cc(Nc2ccc(S(=O)(=O)Nc3ccccc3)cc2)n2nc(C)nc2n1`: the 50% inhibitory concentration (IC50) is greater than 50 µM in series [1], 6.9 µM in series [2] and 193 µM in series [3]. In series [4], the selectivity ratio was 28. The inhibition in series [5] came to 0%.
For `Cc1cc(Nc2ccc(S(=O)(=O)Nc3ccc(C(F)(F)F)cc3)cc2)n2nc(C)cc2n1`, the 50% inhibitory concentration (IC50) in series [1] was greater than 50 µM; in series [2], 8 µM; in series [3] it was 42 µM. In addition, the selectivity ratio in series [4] turned out to be 5.25. The inhibition in series [6] worked out at 25%; in series [5], 0%.
For `Cc1ccc(NS(=O)(=O)c2ccc(Nc3cc(C)nc4nc(C(F)(F)F)nn34)cc2)cc1`, the IC50 amounted to 0.8 µM in series [1], 0.032 µM in series [2] and 54 µM in series [3]. In addition, the selectivity ratio in series [4] was found to be 1690. For the same compound, the inhibition in series [5] came to 0%.
On the same counts, the results for `Cc1cc(Nc2ccc(S(=O)(=O)Nc3ccc(F)cc3)cc2)n2ncnc2n1` are 0.3 µM, 2 µM, 367 µM, greater than 187 and 0%.
`Cc1ccc(NS(=O)(=O)c2ccc(Nc3ccnc4cc(Cl)ccc34)cc2)cc1`: the IC50 stood at 0.97 µM in series [2] and 92 µM in series [3]. For the same compound, in series [4], the selectivity ratio was greater than 95.
Consider `Cc1cc(Nc2ccc(S(=O)(=O)Nc3ccc4ccccc4c3)cc2)n2nc(C)cc2n1`, for which the IC50 in series [1] was greater than 50 µM; in series [2], greater than 10 µM. Also, the inhibition in series [6] worked out at 25%; in series [5], 0%.
As to `Cc1cc(Nc2ccc(S(=O)(=O)Nc3ccc(Cl)cc3)cc2)n2nc(C)nc2n1`, the IC50 in series [1] is 0.6 µM; in series [2], 0.8 µM; in series [3], greater than 50 µM. Besides, the selectivity ratio in series [4] is greater than 62.5. Moreover, in series [5], the inhibition was determined as 0%.
Taken in the same sequence, the figures for `Cc1cc(Nc2ccc(S(=O)(=O)Nc3ccc4ccccc4c3)cc2)n2nc(C(F)(F)F)nc2n1` were 0.22 µM, 0.05 µM, greater than 100 µM, greater than 2000 and 0%.
Taken in the same sequence, the figures for `COc1ccc(NS(=O)(=O)c2ccc(Nc3cc(C)nc4ncnn34)cc2)cc1` were greater than 50 µM, 4 µM, 46 µM, greater than 13 and 0%.
Regarding `Cc1cc(Nc2ccc(S(=O)(=O)Nc3ccc(F)cc3)cc2)n2nc(C)cc2n1`, the results for the IC50 in series [1] and in series [2] were greater than 50 µM and greater than 10 µM, respectively. Further, the inhibition in series [6] stood at 25%; in series [5], 0%.
For the compound `Cc1cc(Nc2ccc(S(=O)(=O)Nc3ccc(C(F)(F)F)cc3)cc2)n2nc(C(F)(F)F)nc2n1`, the IC50 is greater than 50 µM in series [1], 0.03 µM in series [2] and 90 µM in series [3]. In addition, the selectivity ratio in series [4] came to 3000. Also, the inhibition in series [5] came to 0%.
`O=S(=O)(Nc1ccc(C(F)(F)F)cc1)c1ccc(Nc2ccnc3cc(Cl)ccc23)cc1`: the IC50 in series [2] was determined as 2.1 µM; in series [3], 23 µM. In addition, the selectivity ratio in series [4] turned out to be 11.
Consider `Cc1cc(Nc2ccc(S(=O)(=O)Nc3ccc4ccccc4c3)cc2)n2nc(C)nc2n1`, for which the IC50 in series [1] is 0.4 µM; in series [2], 0.64 µM; in series [3], 56 µM. Moreover, the selectivity ratio in series [4] is 87.4. Further, the inhibition in series [5] was 0%.
On the same counts, the results for `Cc1cc(Nc2ccc(S(=O)(=O)Nc3ccccc3)cc2)n2ncnc2n1` are 0.8 µM, 9.1 µM, 365 µM, greater than 40 and 0%.
Turning to `C[C@H]1[C@H](OC(=O)CCC(=O)O)O[C@@H]2O[C@@]3(C)CC[C@H]4[C@H](C)CC[C@@H]1[C@@]24OO3` [ARTESUNATE], the results for the IC50 in series [2] and in series [3] were 0.009 µM and 267 µM, respectively. In series [4], the selectivity ratio was 29700.
For the compound `COc1ccc(NS(=O)(=O)c2ccc(Nc3cc(C)nc4cc(C)nn34)cc2)cc1`, the results for the IC50 in series [1] and in series [2] were greater than 50 µM and greater than 10 µM, respectively. Moreover, the inhibition in series [6] was 25%; in series [5], 0%.
In the case of `Cc1ccc(NS(=O)(=O)c2ccc(Nc3cc(C)nc4ncnn34)cc2)cc1`, the values for the IC50 in series [1], in series [2] and in series [3] were 0.41 µM, 0.5 µM and 367 µM, respectively. For the same compound, in series [4], the selectivity ratio was greater than 728. Moreover, the inhibition in series [5] turned out to be 0%.
Taken in the same sequence, the figures for `COc1ccc(NS(=O)(=O)c2ccc(Nc3cc(C)nc4nc(C(F)(F)F)nn34)cc2)cc1` were 0.21 µM, 0.8 µM, 93 µM, greater than 114 and 0%.
In the case of `Cc1cc(Nc2ccc(S(=O)(=O)Nc3ccc(Cl)cc3)cc2)n2nc(C)cc2n1`, the IC50 in series [1] was greater than 50 µM; in series [2], greater than 10 µM. The inhibition amounted to 25% in series [6] and 0% in series [5].
As for `COc1ccc(NS(=O)(=O)c2ccc(Nc3cc(C)nc4nc(C)nn34)cc2)cc1`, the IC50 in series [1] was 1.3 µM; in series [2] it was 4 µM; in series [3] it was 170 µM. In addition, the selectivity ratio in series [4] worked out at 42.5. Further, in series [5], the inhibition came to 0%.
In the case of `Cc1cc(Nc2ccc(S(=O)(=O)Nc3ccc(C(F)(F)F)cc3)cc2)n2nc(C)nc2n1`, the results for the IC50 in series [1], in series [2] and in series [3] were 0.6 µM, 0.39 µM and 125 µM, respectively. In series [4], the selectivity ratio was 321. In series [5], the inhibition came to 0%.
For `Cc1cc(Nc2ccc(S(=O)(=O)Nc3ccc4ccccc4c3)cc2)n2ncnc2n1`, the IC50 in series [1] amounted to 0.3 µM; in series [2] it was 0.23 µM; in series [3], 56 µM. Further, in series [4], the selectivity ratio came out at 243. The inhibition in series [5] worked out at 0%.
Taken in the same sequence, the figures for `Cc1ccc(NS(=O)(=O)c2ccc(Nc3cc(C)nc4nc(C)nn34)cc2)cc1` were 0.3 µM, 0.91 µM, 110 µM, 121 and 0%.
On the same counts, the results for `Cc1cc(Nc2ccc(S(=O)(=O)Nc3ccc(Cl)cc3)cc2)n2ncnc2n1` are greater than 50 µM, 3 µM, 92 µM, greater than 31 and 0%.
With `COc1ccc(NS(=O)(=O)c2ccc(Nc3ccnc4cc(Cl)ccc34)cc2)cc1`, the IC50 in series [2] was found to be 2.8 µM; in series [3], 92 µM. Besides, the selectivity ratio in series [4] is greater than 33.
In the case of `O=S(=O)(Nc1ccccc1)c1ccc(Nc2ccnc3cc(Cl)ccc23)cc1`, the IC50 came to 2 µM in series [2] and 92 µM in series [3]. Besides, the selectivity ratio in series [4] was greater than 46.
Consider `Cc1cc(Nc2ccc(S(=O)(=O)Nc3ccc(F)cc3)cc2)n2nc(C)nc2n1`, for which the IC50 in series [1] came out at 1 µM; in series [2], 2.7 µM; in series [3] it was 150 µM. The selectivity ratio in series [4] came out at 55.6. Besides, in series [5], the inhibition came to 0%.
For `Cc1cc(Nc2ccc(S(=O)(=O)Nc3ccc(Cl)cc3)cc2)n2nc(C(F)(F)F)nc2n1`, the IC50 in series [1] came out at 0.08 µM; in series [2], 0.4 µM; in series [3] it was 47 µM. For the same compound, the selectivity ratio in series [4] is greater than 123. In addition, the inhibition in series [5] amounted to 0%.

For orientation: IC50 means the midpoint of a concentration-inhibition curve. Broadly, the inhibition is the drop in the measured response relative to a control, in per cent.

The values above are taken from ChEMBL document CHEMBL4706622, “Comparative study between the anti-P. falciparum activity of triazolopyrimidine, pyrazolopyrimidine and quinoline derivatives and the identification of new PfDHODH inhibitors” (Eur J Med Chem, 2021).
